# Legend:
# HT-29 [1] = experiment: Growth inhibition of human HT-29 cells after 72 hrs by cell titer glo assay; assay type: functional, cell-based; details: HT-29, 72 h
# [2] = molecular target: T1, cGMP-specific 3',5'-cyclic phosphodiesterase (Homo sapiens, UniProt O76074); experiment: Inhibition of human recombinant PDE5 at 100 uM after 1.5 hrs by fluorescent polarization assay
# Summary of the method: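 Single 100 μM screening dose, run in triplicate. Purified PDE5 with 50 nM TAMRA-cGMP, 1.5 h at 30 °C, then IMAP binding reagent for 30 min at 30 °C. Percent inhibition from fluorescence polarization.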
# [3] = molecular target: T1, cGMP-specific 3',5'-cyclic phosphodiesterase; experiment: Inhibition of human recombinant PDE5 after 1.5 hrs by fluorescent polarization assay
# Summary of the method: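 Purified PDE5 (5 μ/mL) treated with compound or vehicle plus 50 nM TAMRA-cGMP, incubated 1.5 h at 30 °C. IMAP binding reagent was then added for 30 min at 30 °C and fluorescence polarization read.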
# HT-29 [4] = experiment: Growth inhibition of human HT-29 cells at 100 uM after 72 hrs by cell titer glo assay; assay type: functional; details: HT-29, 72 h, read-out: GI
# Summary of the method: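 HT-29 cells in RPMI 1640/5% FBS, >95% viable at harvest, seeded 5000 cells/well and incubated 18–24 h before dosing at a single 100 μM screening dose (final DMSO 0.1%). Percent growth inhibition from CellTiter-Glo luminescence 72 h after treatment, triplicate wells.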
SMILES,IC50 (HT-29 [1]) [µM],Inhibition [2] [%],IC50 [3] [nM],inhibition of growth at 100 µM (HT-29 [4]) [%]
CCCCN1CC(=O)N2[C@H](c3ccccc3Br)c3[nH]c4ccccc4c3C[C@H]2C1=O,> 100,93.8,50,–
CCN1C(=O)[C@@H]2Cc3c([nH]c4ccccc34)[C@@H](c3ccccc3Br)N2C1=O,20,99.5,38,69.8
CN1CC(=O)N2[C@@H](c3ccccc3Br)c3[nH]c4ccccc4c3C[C@@H]2C1=O,–,75.5,88000,61.7
CCN1CC(=O)N2[C@@H](c3ccccc3Br)c3[nH]c4ccccc4c3C[C@@H]2C1=O,–,91.7,–,65.6
CN1CC(=O)N2[C@@H](c3ccccc3Br)c3[nH]c4ccccc4c3C[C@H]2C1=O,27,92.7,2800,76.1
CCCCN1CC(=O)N2[C@@H](c3ccccc3Br)c3[nH]c4ccccc4c3C[C@H]2C1=O,> 100,69.1,–,–
COC(=O)[C@H]1Cc2c([nH]c3ccccc23)[C@@H](c2ccccc2Br)N1,48,85.5,5600,89
CCN1CC(=O)N2[C@@H](c3ccccc3Br)c3[nH]c4ccccc4c3C[C@H]2C1=O,–,90.3,–,–
CCCCN1CC(=O)N2[C@H](c3ccccc3Br)c3[nH]c4ccccc4c3C[C@@H]2C1=O,–,99.7,260,55.7
CN1CC(=O)N2[C@H](c3ccc4c(c3)OCO4)c3[nH]c4ccccc4c3C[C@@H]2C1=O,> 100,100,–,–
CCN1CC(=O)N2[C@H](c3ccccc3Br)c3[nH]c4ccccc4c3C[C@H]2C1=O,–,89.2,–,47.2
COC(=O)[C@H]1Cc2c([nH]c3ccccc23)[C@H](c2ccccc2Br)N1C(=O)CCl,> 100,47.9,–,–
COC(=O)[C@@H]1Cc2c([nH]c3ccccc23)[C@H](c2ccccc2Br)N1,26,46,–,92.8
COC(=O)[C@@H]1Cc2c([nH]c3ccccc23)[C@@H](c2ccccc2Br)N1,–,91.1,3100,57.5
O=C1[C@@H]2Cc3c([nH]c4ccccc34)[C@H](c3ccccc3Br)N2C(=O)CN1Cc1ccccc1,> 100,48.7,–,–
CCN1C(=O)[C@@H]2Cc3c([nH]c4ccccc34)[C@H](c3ccccc3Br)N2C1=O,24,89.5,640,77.9

SMILES,IC50 (HT-29 [1]) [µM],Inhibition [2] [%],IC50 [3] [nM],inhibition of growth at 100 µM (HT-29 [4]) [%]
O=C1[C@@H]2Cc3c([nH]c4ccccc34)[C@@H](c3ccccc3Br)N2C(=O)CN1Cc1ccccc1,> 100,100,40,–
COC(=O)[C@@H]1Cc2c([nH]c3ccccc23)[C@@H](c2ccccc2Br)N1C(=O)CCl,–,47.9,–,–
CCCCN1CC(=O)N2[C@@H](c3ccccc3Br)c3[nH]c4ccccc4c3C[C@@H]2C1=O,–,66.7,–,50.2
O=C1[C@H]2Cc3c([nH]c4ccccc34)[C@H](c3ccccc3Br)N2C(=O)CN1Cc1ccccc1,> 100,69.4,–,–
CN1CC(=O)N2[C@H](c3ccccc3Br)c3[nH]c4ccccc4c3C[C@H]2C1=O,25.5,97.6,60,–
CN1CC(=O)N2[C@H](c3ccccc3Br)c3[nH]c4ccccc4c3C[C@@H]2C1=O,–,96,100,50.4
CCN1C(=O)[C@H]2Cc3c([nH]c4ccccc34)[C@H](c3ccccc3Br)N2C1=S,> 100,82.8,74000,–
COC(=O)[C@H]1Cc2c([nH]c3ccccc23)[C@@H](c2ccccc2Br)N1C(=O)CCl,1.6,86,29000,–
CCN1C(=O)[C@H]2Cc3c([nH]c4ccccc34)[C@@H](c3ccccc3Br)N2C1=O,21,98.7,290,79.5
CCN1CC(=O)N2[C@H](c3ccccc3Br)c3[nH]c4ccccc4c3C[C@@H]2C1=O,> 100,97,–,–
COC(=O)[C@@H]1Cc2c([nH]c3ccccc23)[C@H](c2ccccc2Br)N1C(=O)CCl,4.1,35.8,–,–
COC(=O)[C@H]1Cc2c([nH]c3ccccc23)[C@H](c2ccccc2Br)N1,78,21.5,–,85
O=C1[C@H]2Cc3c([nH]c4ccccc34)[C@@H](c3ccccc3Br)N2C(=O)CN1Cc1ccccc1,–,91.9,3400,34.2
CCN1C(=O)[C@H]2Cc3c([nH]c4ccccc34)[C@H](c3ccccc3Br)N2C1=O,–,93,4000,65.1
CCN1C(=O)[C@@H]2Cc3c([nH]c4ccccc34)[C@@H](c3ccccc3Br)N2C1=S,22.5,93.5,6100,–

# Reference: ChEMBL document CHEMBL1157080 (Eur J Med Chem, 2010)
